Bioassay records deposited in PubChem BioAssay by several laboratories.
FLuc act counter – FLuc activators, initial screening, artefact control for FLuc-dependent activation tests, biochemical, ATPlite luminescence; ATPlite luciferase biochemical, 10 min; 0 = ATP-free wells, 1 = DMSO control; activation factor at 10 µM; 200,000 tested, under 10 active; AID 1027, 2008;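 active = luciferase activation factor, scaled between plate controls, of at least 2 with compound at 10 µM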
Target sequence (P08659 whole entry, looked up): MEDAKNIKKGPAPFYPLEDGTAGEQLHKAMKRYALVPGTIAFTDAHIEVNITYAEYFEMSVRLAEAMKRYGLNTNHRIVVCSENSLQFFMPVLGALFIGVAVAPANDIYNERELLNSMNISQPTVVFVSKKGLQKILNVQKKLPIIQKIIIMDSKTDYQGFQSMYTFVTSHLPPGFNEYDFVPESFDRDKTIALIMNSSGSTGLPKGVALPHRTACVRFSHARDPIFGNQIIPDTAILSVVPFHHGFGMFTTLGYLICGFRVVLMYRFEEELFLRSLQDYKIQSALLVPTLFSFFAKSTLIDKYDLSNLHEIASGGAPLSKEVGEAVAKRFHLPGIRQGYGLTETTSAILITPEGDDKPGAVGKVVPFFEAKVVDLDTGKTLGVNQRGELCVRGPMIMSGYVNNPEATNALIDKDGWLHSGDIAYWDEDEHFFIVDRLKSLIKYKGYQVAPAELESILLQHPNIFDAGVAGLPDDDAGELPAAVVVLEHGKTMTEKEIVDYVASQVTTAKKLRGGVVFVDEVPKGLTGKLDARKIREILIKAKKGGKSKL
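Assay system: Luciferase/luciferin detection reagent, cell-free biochemical luciferase assay / Also added: ATP substrate / Schedule: 10 min at ambient temperature / Measured by: luminescence measurement of luciferase light output / Benchmarks: low control with PBS replacing ATP, high control enzyme plus ATP without compound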
STAT1 inh – STAT1 signaling inhibitors, primary screen, cell-based, HTS, luciferase reporter; NIH 3T3 STAT1-luciferase reporter, IFN-gamma, luminescence; 200,000 tested, 0.35% active; inhibition, % at 5.5 µM; AID 920, 2007;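 active = inhibition above a set limit, the mean inhibition across all tested compounds plus 3 SD, cut at about 34% in these data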;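 also: 0% = IFN-gamma with DMSO and 100% = IFN-gamma with 300 µM nifuroxazide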
STAT3 activator – IL-6 driven STAT3 reporter potentiators, primary screen, U3A cells, luciferase, luminescence, MLSCN library. IL-6 STAT3-luciferase reporter; 100% = signal with IL-6 EC80 alone. 190,000 tested, 0.91% active. AID 871, 2007. activation (% of control), % at 5.6 µM;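 active = activation above the screen-wide mean of compound activation plus 3 SD, cut at about 130% in these data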;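 also: 0% = background luminescence of wells with medium and substrate only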
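system = STAT3-luciferase reporter U3A cells | reagent = IL-6 stimulus at 33 ng/mL final | timing = 1 h compound pre-exposure, 6 h IL-6 stimulation, 37 °C | measured by = luminescence | evaluation = % activation versus median of IL-6-stimulated wells | control set = IL-6-only wells as 100% reference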
STAT1 act – STAT1 signaling activators, primary screen, cell-based, HTS, luciferase reporter; NIH 3T3 STAT1-luciferase reporter, IFN-gamma, luminescence; 100% = IFN-gamma alone, no compound; activation (% of control), % at 5.5 µM; 200,000 tested, 2.6% active; AID 932, 2007;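 active = activation above the screen-wide mean activation plus 3 SD, cut at about 130% in these data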;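 also: raw ratio to IFN-gamma control signal so 100% means no change and 0% no light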
FLuc inh counter – firefly luciferase enzyme inhibitors, primary screen, artefact control for luciferase-based inhibitor screens, biochemical, luminescence, ATPLite; Luciferin 4-monooxygenase (Photinus pyralis), P08659; 10 min; inhibition, % at 10 µM; 200,000 tested, 1.5% active;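 active = inhibition above about 50% when tested at 10 µM, limit read from the data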
STAT3 blocker – IL-6 driven STAT3 reporter inhibitors, primary screen, U3A cells, luciferase, luminescence, MLSCN library; 190,000 tested, 0.89% active; IL-6 STAT3-luciferase reporter; host cell line lacks STAT1; inhibition, % at 5.5 µM; AID 862, 2007;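 active = inhibition above the mean inhibition across all screened compounds plus 3 SD, cut at about 44% in these data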;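 also: 0% = DMSO only wells and 100% = 100 µM nifuroxazide control wells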
STAT1 act conf – STAT1 signaling activators, confirmation, cell-based, HTS, luciferase reporter | 1,200 tested, 97% active | NIH 3T3 STAT1-luciferase reporter, IFN-gamma potentiation, luminescence; 100% = IFN-gamma EC80 alone, no compound | activation (% of control), % at 5.7 µM | shares compounds with STAT1 act | AID 1262, 2008;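 active = activation above a set limit carried over from the earlier primary STAT1 screen, cut at about 140% in these data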;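 also: simple ratio to median IFN-gamma plus DMSO wells so 0% means no light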
NFkB act STAT1ct – NF-kB reporter activators, TNF-alpha stimulated, counter-screen for STAT1 activator project, cell-based, HEK293T, luciferase luminescence; shares compounds with STAT1 act; 100% = TNF-alpha with vehicle only; activation (% of control), % at 5.7 µM; 1,200 tested, 43% active; AID 1306, 2008;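 active = activation above the mean of solvent-only control wells plus 3 SD, set per campaign, cut at about 130% in these data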;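 also: TNF-alpha given at a submaximal dose yielding about 80% of full reporter signal; values are well signal over median control so 100% means no change and 0% no light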
STAT3 act 2 – STAT3 reporter activation by STAT1 hits, confirmation, counter-screen for STAT1 activator project, U3A cells, luciferase, luminescence | shares compounds with STAT1 act | IL-6; cells lack STAT1; 100 = IL-6 alone, no compound effect | activation (% of control), % at 5.7 µM | 1,200 tested, 46% active | AID 1316, 2008;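 active = activation above the solvent-only control well mean plus 3 SD, set per plate batch, cut at about 110% in these data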;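 also: 0% = no luminescence and 100% = median IL-6 plus DMSO wells; higher means more STAT3 reporter activation so hits are non-selective activators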
* hit, by the source's call; . = not tested or not shown. This is a sample that favours compounds with a hit; in the whole collection about 4.9% have one here.

SMILES | FLuc act counter | STAT1 inh | STAT3 activator | STAT1 act | FLuc inh counter | STAT3 blocker | STAT1 act conf | NFkB act STAT1ct | STAT3 act 2
Cc1ccnc(NS(=O)(=O)c2ccc(NC(=O)CSc3nc(-c4ccccc4)cc(=O)[nH]3)cc2)n1 | 0.8 | -6 | 105 | 103 | 16 | -1 | . | . | .
COc1ccccc1NC(=O)c1ccc(COc2ccc3c(c2)CCC3)cc1 | 1.1 | -7 | 104 | 106 | -6 | -6 | . | . | .
COc1ccc(/C=N/NC(=O)c2[nH]ncc2Br)c(OC)c1 | 0.2 | -55 | 103 | 155* | 85* | 6 | 162* | 122 | 114*
CN(C)C(=S)Nc1nc2ccccc2s1 | 0.9 | -73 | 71 | 165* | 10 | 37 | 170* | 138* | 83
N#Cc1c(NC(=O)CSc2nc(N)cc(=O)[nH]2)sc2c1CCCCCC2 | 1 | 6 | 65 | 94 | -4 | 43 | . | . | .
C=C(C)CSc1nncn1/N=C/c1ccc(OC)cc1 | 1 | -58 | 123 | 153* | 4 | -23 | 165* | 130 | 128*
O=C(O)c1ccc(N/N=C/C=C/c2ccccc2[N+](=O)[O-])cc1 | 1 | -73 | 128 | 163* | 1 | -34 | 177* | 139* | 129*
Cn1cc(-c2nnc(-c3ccccc3)o2)c2ccccc21 | 0.4 | -65 | 116 | 159* | 59* | -16 | 258* | 118 | 130*
Cc1ccc(NC(=O)c2snc3c(=O)[nH]cnc23)cc1C | 1 | -3 | 92 | 103 | -4 | 8 | . | . | .
CCCCn1cnc2c(sc3nc4c(cc32)CSC(C)(C)C4)c1=O | 0.7 | -57 | 115 | 152* | 31 | -11 | 208* | 134* | 108
O=c1[nH]c2ccccc2nc1/C=C/c1ccccc1 | 0.4 | -71 | 119 | 162* | 60* | -15 | 188* | 128 | 121*
CC1CCc2c(sc3ncn(CC(=O)N4CCCCC4)c(=O)c23)C1 (stereo not given) | 1.1 | 3 | 98 | 97 | -9 | 8 | . | . | .
CCOC(=O)c1sc(NC(=O)Nc2ccccc2Cl)cc1C | 0.2 | -97 | 78 | 186* | 80* | 26 | 295* | 113 | 96
Cc1ccc(NC(=O)/C(C#N)=C/c2cccs2)c(C)c1 | 0.9 | -66 | 101 | 160* | 10 | 4 | 171* | 144* | 107
CCOC(=O)C1(Cc2ccc(OC)cc2)CCN(C(=O)c2cncs2)CC1 | 1 | -5 | 102 | 102 | 3 | 4 | . | . | .
O=c1[nH]c(/C(Cl)=C/c2cc(Cl)ccc2O)nc2cc(Cl)ccc12 | 1 | -1 | 91 | 101 | -1 | 8 | . | . | .
COc1ccc(NC(=O)COC(=O)c2ncc(Cl)c(Cl)c2Cl)c(OC)c1 | 1 | 3 | 102 | 98 | -2 | -6 | . | . | .
O=C(C1CCCN(S(=O)(=O)c2ccccc2[N+](=O)[O-])C1)N1CCN(c2ccccc2)CC1 (stereo not given) | 1 | -4 | 102 | 103 | 5 | -3 | . | . | .
COc1ccc(CNC(=O)C(=O)NCC2OCCN2S(=O)(=O)c2cccs2)cc1 (stereo not given) | 1.1 | -6 | 107 | 106 | -13 | -8 | . | . | .
O=C(CSc1ccccn1)Nc1nc2ccccc2s1 | 1 | -14 | 92 | 112 | -3 | 10 | . | . | .
CCOc1ccc2nc(N3CCOCC3)nc(C)c2c1 | 0.8 | -59 | 97 | 155* | 24 | 6 | 181* | 130 | 110
